# L major viab – Leishmania major promastigote growth inhibition, primary screen. inhibition, % at 10 µM. 200,000 tested, 9% active. Leishmania major promastigotes, resazurin fluorescence viability;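 further: promastigotes grown with compound for 44 hours at 28 °C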
# Arbovirus inh – antivirals against arbovirus infection, primary screen, cell-based, full library, 10K replicate subset. arbovirus infection cell-based antiviral screen. AID 1251, 2008. 200,000 tested, 0.37% active. inhibition, % at 10 µM; in the data active means inhibition above about 30%
# Wee1 stabilizer – Wee1 degradation inhibitors, primary screen, cell-based, HeLa, Wee1K328M-luciferase, luminescence. Wee1-like protein kinase (Homo sapiens), P30291. HeLa Luc-Wee1K328M stability; 100% = proteasome inhibitor MG132 effect. reporter increase, % at 5 µM. 220,000 tested, 1.2% active. AID 1321, 2008;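 active means activation above the mean of all tested compounds plus 3 SD, set per screening run, cut at about 8.8% in these data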;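 further: cells exposed to compound for 20 h before luminescence read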
# Target sequence (P30291 whole entry K328M): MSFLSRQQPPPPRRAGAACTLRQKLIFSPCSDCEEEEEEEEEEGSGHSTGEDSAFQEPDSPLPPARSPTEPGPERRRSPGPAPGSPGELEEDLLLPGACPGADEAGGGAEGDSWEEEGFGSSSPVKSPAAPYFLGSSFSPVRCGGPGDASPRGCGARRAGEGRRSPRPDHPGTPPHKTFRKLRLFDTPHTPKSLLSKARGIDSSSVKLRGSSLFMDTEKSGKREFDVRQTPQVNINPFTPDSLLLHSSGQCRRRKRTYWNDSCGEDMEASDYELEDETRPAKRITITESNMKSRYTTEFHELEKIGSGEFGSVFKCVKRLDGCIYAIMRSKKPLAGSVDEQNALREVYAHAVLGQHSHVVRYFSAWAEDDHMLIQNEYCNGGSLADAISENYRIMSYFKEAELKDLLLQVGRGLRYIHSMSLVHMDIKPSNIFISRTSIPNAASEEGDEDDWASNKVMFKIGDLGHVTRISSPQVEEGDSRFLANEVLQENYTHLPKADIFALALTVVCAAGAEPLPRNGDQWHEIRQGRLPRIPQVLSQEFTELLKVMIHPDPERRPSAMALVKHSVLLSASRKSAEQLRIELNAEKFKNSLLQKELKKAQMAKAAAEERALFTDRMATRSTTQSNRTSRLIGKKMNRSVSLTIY
# CHOP inhibitor – inhibitors of CHOP promoter induction, primary screen, cell-based, unfolded protein response, luciferase reporter. CHO-K1 CHOP-promoter luciferase, tunicamycin-induced, 15-18 h. inhibition, % at 10 µM. 220,000 tested, 3.8% active. AID 2732, 2010;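 active means compounds that reduced the stress-induced luciferase reporter signal by more than about 70% of percent inhibition, limit read from the data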
# PKD1 inh – inhibitors of human PKD1 kinase, biochemical, fluorescence polarization; Serine/threonine-protein kinase D1 (Homo sapiens), Q15139; PKD1 kinase fluorescence polarization assay; inhibition, % (test concentration not listed); 200,000 tested, 0.056% active; AID 797, 2007
# Rad51 HR inh – human RAD51 strand exchange inhibitors, primary screen, biochemical, fluorescence; DNA repair protein RAD51 homolog 1 (Homo sapiens), Q06609; hRad51 DNA strand exchange, fluorescence dequenching; inhibition, % at 10 µM; 200,000 tested, 0.085% active; AID 1385, 2008;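 active means inhibition above 40% at the single screening dose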
#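 Material: hRad51 filaments on single-stranded DNA; Reagent: Donor/quencher-labelled 47-bp dsDNA substrate; Compound: 10 µM final, single point; Schedule: 37 °C 15-min filament assembly, 30-min compound preincubation, 15-min exchange; Technique: FRET fluorescence, excitation 485 nm, emission 520 nm; Benchmarks: control wells and blank wells on each plate.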
# Hits are given with their value; - = inactive; . = not tested or not shown. Hits are enriched below; roughly 12% of the tested compounds scored in any of these assays. Unless noted, no stated cut-off is given here; in the data, active means inhibition above about 50%; inactive means the rest.
SMILES,L major viab,Arbovirus inh,Wee1 stabilizer,CHOP inhibitor,PKD1 inh,Rad51 HR inh
N/C(=N\OC(=O)N1c2ccccc2Sc2ccccc21)c1ccccc1,91,-,-,-,-,-
Cc1ccc(NC(=S)N(CCCN(C)C)Cc2cc3cc4c(cc3[nH]c2=O)OCO4)cc1,-,-,-,-,-,-
Cc1ccc(O)c(NC(=O)c2cccc(NC(=O)c3ccco3)c2)c1,98.3,-,-,-,-,-
COc1ccc(-n2c(C)nc3c(cnn3-c3ccc(C)cc3)c2=O)cc1,-,-,-,-,-,-
Cc1cc(C)c(S(=O)(=O)N2CCN(CCN3C(=O)c4cccc5cccc(c45)C3=O)CC2)cc1[N+](=O)[O-],53,-,-,-,-,-
c1ccc(COc2ccc(OCCCN3CCCCC3)cc2)cc1,100,-,-,-,-,-
O=C(Nc1nc2n(n1)C(c1ccc(Cl)cc1)CC(c1ccc(Cl)cc1)N2)c1ccco1 (stereo unspecified),75.7,-,-,80.5,-,-
O=C1c2ccccc2C(=O)N1CCCCSc1nc2ccccc2c(=O)n1CCCN1CCOCC1,-,-,-,-,-,-
CC(C)(C)c1csc(Sc2ncccc2[N+](=O)[O-])n1,.,.,-,-,.,-
CC1CCN(C(=S)Nc2ccc(SC(F)F)cc2)CC1,71.5,-,-,-,-,-
COc1ccc(OCCCC(=O)Nc2cc([N+](=O)[O-])ccc2C)cc1,-,-,-,-,-,-
COc1cc2c(cc1OC)C(C)N(C(=O)c1cc3n(n1)C(C(F)(F)F)CC(c1ccco1)N3)CC2 (stereo unspecified),-,-,-,-,-,-
Cc1sc2ccccc2[n+]1CCC(C)S(=O)(=O)[O-] (stereo unspecified),-,-,-,-,-,-
Cc1ccc(OCCCC(=O)NCc2ccco2)cc1,-,-,-,-,-,-
Cc1ccc2nc(-c3cc(N)cc(N)c3)oc2c1,-,-,-,79,-,-
O=C(COc1ccc(F)cc1)c1c(O)cc(O)cc1O,.,.,-,-,.,-
CCn1cc(C(=O)NC(=S)Nc2cccc(O)c2)cn1,-,-,-,-,-,-
O=C(O)c1ccc(S(=O)(=O)c2ccc3c(c2)C(=O)N(NC(=O)c2cccnc2)C3=O)cc1,.,.,-,-,.,-
Cc1cnc(NC(=O)CSc2ncc(-c3ccccc3)n2Cc2ccco2)s1,-,-,-,73,-,-
N#Cc1c(NC(=O)c2ccccc2)sc2c1CCC2,-,-,10.7,-,-,-
O=C(/C=C/c1ccc(Cl)c([N+](=O)[O-])c1)Nc1ccc(N2CCCC2)c(Cl)c1,78.6,-,-,96.0,-,-
Cc1ccc(-c2nc(CSc3nc4ccccc4c(=O)n3C)cs2)cc1,75.8,-,-,-,-,-
COc1ccc(C(=O)OCn2nnc3ccccc3c2=O)cc1,-,-,-,-,-,-
CCN1CCN(CC(=O)n2c3c(c4ccccc42)CC(C)CC3)CC1 (stereo unspecified),100,-,-,-,-,.
O=C(CSc1nc2ccc(Cl)cc2o1)NCc1ccc2c(c1)OCO2,-,-,-,-,-,-
SMILES,L major viab,Arbovirus inh,Wee1 stabilizer,CHOP inhibitor,PKD1 inh,Rad51 HR inh
CCCCCn1c(=O)[nH]c2cc(C(=O)N3CCN(Cc4ccc5c(c4)OCO5)CC3)ccc2c1=O,-,-,-,82,-,-
COc1ccc(Cc2[nH]n3c(=O)cc(C)nc3c2-c2ccccc2)cc1,-,-,-,-,-,-
O=C(Oc1cccc([N+](=O)[O-])c1)N1CCCCC1,-,-,-,-,-,-
Cn1c(=O)[nH]c(=O)c2c1nc1n2CCCN1Cc1ccccc1,.,.,-,-,.,-
C=CCn1c(-c2ccccc2)ccc(C#N)c1=O,-,-,-,91,-,-
CC(=O)Nc1ccc2c(CSc3nnc(-c4cccnc4)n3-c3ccc(C)cc3C)cc(=O)oc2c1,57,-,-,-,-,-
CN(CCc1ccccn1)C(=O)CCC1CCCN(C(=O)c2n[nH]c3c2CCCC3)C1 (stereo unspecified),-,-,-,-,-,.
Cc1ccc(C(=O)N2CCN(c3ccc(NC(=S)NC(=O)Cc4ccccc4)cc3)CC2)cc1,-,-,-,74,-,-
COc1ccc(C(C(=O)NC2CCCCC2)N(C(=O)CCl)c2ccc(C)cc2)cc1 (stereo unspecified),91,-,-,-,-,-
CCOC(=O)c1nc(C)sc1-c1ccnn1S(=O)(=O)c1cccc(Cl)c1,.,.,-,-,.,-
COc1cc(OC)c(C(=O)OCC(=O)NCCc2ccccc2)cc1OC,-,-,-,-,-,-
CCOc1ccc(NC(=O)Nc2cccn(Cc3ccccc3)c2=O)cc1,-,-,-,-,-,41
COc1c(Cl)cnn(-c2ccc(C)cc2)c1=O,-,-,-,-,-,-
Cc1cc(C)cc(NC(=S)N(CCN(C)C)Cc2cccs2)c1,-,-,-,-,-,-
Brc1ccc(-c2cn3c(n2)CCc2ccc4cccnc4c2-3)cc1,100.0,-,-,.,-,-
CCC(=O)N1CCc2cc(S(=O)(=O)CCC(=O)Nc3cccc(C)n3)ccc21,56,-,-,-,-,-
COc1ccc(CN(CCC#N)CCC2(c3ccccc3)CC(C)N(C)CC2C)cc1OC (stereo unspecified),.,.,-,-,.,-
O=C(Nc1cc(C(F)(F)F)ccc1Cl)C(NCc1ccccc1)c1ccccc1 (stereo unspecified),92,-,-,-,-,-
CC(C)Oc1ccccc1/C=N/Nc1ccccc1[N+](=O)[O-],-,-,-,76,-,-
OCCC1CN(Cc2cccc(-n3cccn3)c2)CCN1Cc1ccccc1 (stereo unspecified),79,-,-,-,-,-
COc1ccc(-c2csc(Nc3ccc(C)cn3)n2)cc1OC,-,52.6,-,-,-,-
Oc1ccc(N2CCN(C(=S)NCCc3ccccc3)CC2)cc1,98,-,-,-,-,-
COc1ccc(CCN=C(N)Nc2nc(C)cc(C)n2)cc1,95,-,-,-,-,-
COc1ccc(CNC(=O)CCC(=O)N2CCN(S(=O)(=O)c3ccc(Cl)cc3)CC2)cc1,-,-,-,-,-,-
O=C(Nc1ccccc1N1CCCCC1)c1ccc(-c2cccc(Cl)c2)o1,-,-,-,-,-,-
SMILES,L major viab,Arbovirus inh,Wee1 stabilizer,CHOP inhibitor,PKD1 inh,Rad51 HR inh
CCOc1ccc(S(=O)(=O)NCc2ccc(F)cc2)c2cccnc12,89,-,-,-,-,-
Cc1ccc(Nc2nc(-c3ccc(O)c(O)c3)cs2)nc1,98.7,-,-,-,-,-
Cc1cc(C)cc(NC(=O)c2cccn2-c2ncc(C(F)(F)F)cc2Cl)c1,-,-,-,74,-,-
N#C/C(=N\Nc1ccc(Cl)cc1)C(=N)N1CCCCC1,73,-,-,-,-,-
O=C(c1ccc(O)cc1)c1ccc(Cl)cc1,-,-,-,83,-,-
CCN(CC)CCOc1ccc(Br)cc1,-,-,-,-,-,-
CC(C(=O)O)n1cc(Cl)cn1 (stereo unspecified),-,-,-,-,-,-
Cc1cc(-c2ccccc2)n2nc(N)nc2n1,.,.,-,-,.,-
CC(C)CCN1CCN(Cc2cccc(-n3cccn3)c2)CC1CCO (stereo unspecified),83,-,-,-,-,-

# Screening data: PubChem, several laboratories
